# Screening data: PubChem, The Scripps Research Institute Molecular Screening Center
# TAAR1 agonist – agonists of human TAAR1. hit rate 0.99% among 360,000. CHO RD-HGA16 TAAR1, Fluo-8 calcium fluorescence; vehicle wells 0%, saturating PEA agonist 100%. activation, % at 3 µM. Q96RJ0;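 active = activation above the mean activation of all test compounds in the run plus 3 SD, cut at about 38% in these data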
# Target sequence (Q96RJ0 whole entry, looked up): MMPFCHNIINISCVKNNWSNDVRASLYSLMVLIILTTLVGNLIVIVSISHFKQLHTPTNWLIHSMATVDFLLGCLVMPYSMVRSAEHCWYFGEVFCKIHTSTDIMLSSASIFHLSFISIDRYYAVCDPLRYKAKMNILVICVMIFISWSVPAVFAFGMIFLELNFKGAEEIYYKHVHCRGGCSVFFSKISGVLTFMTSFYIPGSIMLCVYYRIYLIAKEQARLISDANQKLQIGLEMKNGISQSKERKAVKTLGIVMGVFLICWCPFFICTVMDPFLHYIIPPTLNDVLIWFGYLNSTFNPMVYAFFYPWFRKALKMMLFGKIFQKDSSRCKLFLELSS
#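 Repeats: no replicates (n 1) | Material: CHO-derived RD-HGA16 cells with stable Gα16 and human TAAR1 | Technique: Kinetic Fluo-8 calcium fluorescence | Schedule: 17-24 h seeding, 75 min 37 °C dye, 30 min RT | Evaluation: % activation from peak over basal fluorescence ratio, DMSO-to-PEA scaled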
# GPR7 antagonist – human neuropeptides B/W receptor 1 antagonism; GPR7-expressing cells, fluorescence antagonist assay; inhibition, % at 4.4 µM; hit rate 1.1% among 290,000; in the data active = inhibition above about 16%, passing the limit was not always enough;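 also: cells stimulated with the agonist NPW; 0% = agonist with vehicle and 100% = vehicle without agonist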
# CHO parental Ca – counter-screen for OX1R antagonists: effect in parental CHO cells | parental CHO-K1, ATP-induced calcium, Fluo-8 fluorescence | hit rate 0.63% among 330,000 | inhibition, % at 5.6 µM;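 active = inhibition above that plate's mean sample inhibition plus 3 SD, cut at about 26% in these data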;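 also: 0% = ATP-challenged DMSO wells and 100% = DMSO wells without ATP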
#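 Material – parental CHO cells · Reagent – ATP stimulus · Compound – single nominal dose of 5.6 µM per compound · Detection – Fluo-8 fluorescence · Read-out basis – percent inhibition of calcium signal · Controls – ATP-challenged DMSO wells low, unchallenged DMSO wells high · Repeats – no replicates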
# TAAR1 antag – antagonists of human TAAR1; Q96RJ0; CHO RD-HGA16 TAAR1, Fluo-8 calcium fluorescence, antagonist; inhibition, % at 3 µM; hit rate 1.5% among 360,000; AID 624466;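 active = inhibition above a per-plate cutoff, the mean inhibition of test compounds on that plate plus 3 SD, cut at about 49% in these data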;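 also: 0% = DMSO plus EC80 beta-PEA response and 100% = DMSO alone without agonist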
#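 Test system – hTAAR1-expressing CHO RD-HGA16 cells, Gα16-coupled · Also added – β-PEA at EC80 concentration, post-compound challenge · Compound – 3 µM, single point · Incubation – dye loading 75 min at 37 °C, then 30 min room temperature · Measured by – Fluo-8 intracellular calcium dye fluorescence, real-time kinetic reads · Benchmarks – vehicle and agonist controls · Replicates – singlicate, one well per test compound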
# OX1R antag-1 – antagonists of human orexin 1 receptor (OX1R); hit rate 1.8% among 330,000; inhibition, % at 6.6 µM; O43613; OX1R-expressing cells, FRET antagonist read-out; in the data active = inhibition mostly above about 38%, no sharp cut-off; inactive = mostly below about 40%;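 also: 0% = agonist challenge alone and 100% = reference antagonist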
# OX1R antag-2 – blocks the human orexin 1 receptor | O43613 | CHO/OX1R cells, Fluo-8 calcium fluorescence, orexin A | inhibition, % at 5 µM | hit rate 0.43% among 330,000;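 active = inhibition above its plate's threshold, mean inhibition of all tested compounds on the plate plus 3 SD, cut at about 37% in these data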;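 also: 0% = orexin A challenge wells and 100% = SB-334867-A antagonist wells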
# An asterisk follows results filed as active; . = not tested or not shown. Shown are actives, neighbours in structure and some others; about 4.5% of the full set was active somewhere.
SMILES,TAAR1 agonist,GPR7 antagonist,CHO parental Ca,TAAR1 antag,OX1R antag-1,OX1R antag-2
Cc1ccc(C(=O)OCC(=O)NC(=O)NCc2ccccc2)cc1C,30,.,4,50*,1,-8
COc1cccc(CNc2nc(NCc3ccccc3)nc3ccsc23)c1,49*,.,.,96*,.,.
CSc1nccc(NC(=O)c2cccc(Br)c2)n1,48*,23,-21,8,21,-29
O=C(c1ccc([N+](=O)[O-])s1)N1CCCc2ccccc21,-6,8,-9,18,67*,-6
CN(C)c1ccc(/C=C/C(=O)c2ccc3c(c2)OCO3)cc1,27,.,48*,40,11,112*
COc1ccccc1/C=C/C(=O)OCC(=O)N1CCc2ccccc21,1,.,-36,7,32*,-4
COc1ccc(CCNC(=O)CC2(CC3=NS(=O)(=O)c4ccccc4N3)CCCC2)cc1OC,2,-2,-12,3,11,-27
Cn1nc(CC(=O)NCc2ccc(C(F)(F)F)cc2)c2ccccc2c1=O,17,4,30,52*,58,36
Cc1cccc(C(=O)Nc2cc(S(=O)(=O)N3CCOCC3)ccc2N2CCCC2)c1,3,.,.,-10,.,.
COc1ccc(-c2c(C)sc(NC(=O)c3ccnn3C)c2C#N)cc1,0,-17,-3,-5,36,-16
CC1CCCC(NC(=O)COC(=O)c2cc3ccccc3oc2=O)C1C (centres undefined),1,.,-16,-21,8,-20
CCCc1[nH]n(-c2ccc(F)cc2)c(=O)c1C=Nc1ccc(C)cc1,2,-13,-11,-14,20,-21
CN(CCOc1ccc(Cl)c(Cl)c1)Cc1ccccc1,3,-7,-12,-4,1,-29
Oc1ccc2ccccc2c1C=NCc1ccccc1,8,-6,-6,-3,52*,-18
Cc1cccc(C)c1N/C=C/c1onc(C)c1[N+](=O)[O-],0,-14,-22,3,18,-11
COc1ccc(-n2nc(C(=O)NCC(=O)N3CCN(c4ccccn4)CC3)c3ccccc3c2=O)cc1OC,12,-11,-24,57*,14,-24
Cc1cc(C)c(C(=O)NC2CCCc3c2cnn3-c2cccc(C)c2C)o1 (centres undefined),3,-19,-17,-24,59*,2
O=C1CCCN1CCCNc1nc(NCc2cccs2)nc2ccsc12,92*,.,.,99*,.,.
Cc1nc(SCc2nc3ccccc3[nH]2)c2oc3cc(Br)ccc3c2n1,10,.,-11,42,48*,27
COc1ccccc1N1CCN(S(=O)(=O)CCNC(=O)C23CC4CC(CC(C4)C2)C3)CC1,16,-10,-14,58*,16,-19
COc1ccc(CCN2C(=O)C(Oc3ccccc3C)C2c2ccc3c(c2)OCO3)cc1 (centres undefined),8,1,-7,56*,35,-17
CCC(=O)Nc1ccc(C(=O)Cn2ncc(Cl)c(Cl)c2=O)cc1,-2,6,-6,11,41,-3
O=C(Cn1c(C(=O)N2CCc3ccccc3C2)cc2sccc21)c1ccccc1,.,-2,-19,.,11,-25
CC(=O)c1cccc(NC(=O)C2CCCN(S(=O)(=O)c3cccc4cccnc34)C2)c1 (centres undefined),8,-13,-10,52*,55*,-11
CC(=O)c1cccc(NC(=O)Cc2ccc3c(c2)CCCC3)c1,3,2,-13,6,20,-1
O=C(NCc1ccccc1)[C@@H]1CCCN1C(=O)[C@H]1CCCN1C(=O)c1ccccc1F,2,.,.,-12,.,.
O=C(COC(=O)C1CCCCC1)Nc1ccc(S(=O)(=O)N2CCOCC2)cc1,1,-12,6,1,8,-7
Cc1ccc(-n2c(-c3ccccc3)c[n+]3c2CCc2ccccc2-3)c(C)c1,1,64*,54*,15,37,17
CC(C)c1ccc(S(=O)(=O)N2CCN(C(=O)c3cc([N+](=O)[O-])ccc3N3CCOCC3)CC2)cc1,-2,-13,-4,-5,25,-24
COc1ccc(Oc2c(Cl)cnn(-c3ccc(Cl)c(Cl)c3)c2=O)cc1,1,20,52*,10,12,14
